Experimental data of several laboratories.
Each line is one published result; the experiments were not run side by side.
Target: Homeodomain-interacting protein kinase 3 (HIPK3, Homo sapiens, UniProt Q9H422)

SMILES | test | conditions | endpoint | value
O=C(O)c1ccc2c(c1)nc(Nc1ccc(Cl)cc1)c1ccncc12 | enzyme activity, inhibitor, radiometric | 1 µM | remaining activity | 9%
CCc1ccccc1C(=O)Nc1n[nH]c2c(C)c(F)c(C3C(C#N)=C(C)N(C)C(C)=C3C#N)cc12 | cell-free assay, competition with immobilised ligand | 1 µM | remaining binding | 100%
Cc1ccc(NC(=O)c2ccc(C)c(C(F)(F)F)c2)cc1C#Cc1nn(C2CCC(O)CC2)c2ncnc(N)c12 (stereo not drawn) | cell-free assay | 10 µM | remaining signal | 81%
Cc1noc([C@H]2C[C@@H](c3ccc(C(F)(F)F)cc3)CN(C(=O)N3CCS(=O)(=O)C3)C2)n1 | cell-free assay, competition with immobilised ligand | 1 µM | remaining binding | 96%
N#CCCc1ccc2c(c1)-c1[nH]c3ccc([N+](=O)[O-])cc3c1CC(=O)N2 | cell-free assay | 0.5 µM | remaining signal | 104%
COc1cc(/C=C/C(=O)CC(=O)/C=C/c2ccc(O)c(OC)c2)ccc1O | enzyme activity, inhibitor | 1 µM | activity vs control | 88%
Cc1cc(NC(=O)c2cccc3cc(-c4cccc5[nH]nc(N)c45)ccc23)ccc1F | enzyme activity, inhibitor | 0.1 µM | activity vs control | 92%
FC(F)(F)Oc1cccc(-c2cnc3ccc(-c4ccncc4)nn23)c1 | enzyme activity, inhibitor, radiometric | 5 µM | activity vs control | 35%
COc1cc(-c2cc(-c3ccc(N4CCNCC4)cc3)cnc2C)cc(OC)c1OC | enzyme activity, inhibitor | 1 µM | inhibition | 2%
COc1cc2ncnc(Nc3ccc(F)c(Cl)c3)c2cc1OCCCN1CCOCC1 | cell-free assay | 0.5 µM | remaining signal | 103%
O=C(O)c1ccc2c(c1)nc(Nc1cccc(F)c1)c1ccncc12 | enzyme activity, inhibitor, radiometric | 1 µM | remaining activity | 10%
CN([C@@H]1CCc2c(CC(=O)O)c3ccccc3n2C1)S(=O)(=O)c1ccc(F)cc1 | cell-free assay, competition with immobilised ligand | 1 µM | remaining binding | 71%
CCN(CC)CCNC(=O)c1c(C)[nH]c(/C=C2\C(=O)Nc3ccc(F)cc32)c1C | enzyme activity, inhibitor | 0.3 µM | inhibition | 21%
O=C(O)c1ccc2c(c1)nc(NCCc1cccc(F)c1)c1ncncc12 | enzyme activity, inhibitor, radiometric | 1 µM | remaining activity | 27%
O=C1NC(=O)c2cc(Nc3ccc(F)cc3)c(Nc3ccc(F)cc3)cc21 | cell-free assay | 0.5 µM | remaining signal | 95.3%
O=C(O)c1ccc2c(c1)nc(Nc1ccccc1)c1ncncc12 | enzyme activity, inhibitor, radiometric | 1 µM | remaining activity | 13%
Cc1ccc(Nc2nccc(N(C)c3ccc4c(C)n(C)nc4c3)n2)cc1S(N)(=O)=O | enzyme activity, inhibitor | 0.3 µM | inhibition | 24%
Cc1nc(Cc2cccc(C(F)(F)F)c2)sc1-c1ccc(C(N)=O)nc1 | cell-free assay, competition with immobilised ligand | 1 µM | remaining binding | 100%
CCCS(=O)(=O)Nc1ccc(F)c(C(=O)c2c[nH]c3ncc(-c4ccc(Cl)cc4)cc23)c1F | enzyme activity, inhibitor | 1 µM | inhibition | < 10%
O=C(O)c1ccc2c(c1)nc(Nc1cccc(F)c1)c1ncncc12 | enzyme activity, inhibitor, radiometric | 1 µM | remaining activity | 5%
CC(C)CC(=O)N1CCc2nc(-c3ccc(Br)cc3)nc(N(C)Cc3ccccc3)c2C1 | cell-free assay, competition with immobilised ligand | 0.1 µM | remaining binding | 100%
CN1CC(Oc2cnc(C#N)cc2-c2ccn3nc(NC(=O)C4CC4)cc3c2)C1 | enzyme activity, inhibitor | 1 µM | inhibition | -3%
COc1cccc(CCNc2nc3cc(C(=O)O)ccc3c3cnccc23)c1 | enzyme activity, inhibitor, radiometric | 1 µM | remaining activity | 21%
CCOc1cc(-c2nncn2C)ccc1Nc1ncc2cc(C)nc(NCC(C)(C)C)c2n1 | enzyme activity, inhibitor, FRET | 1 µM | inhibition | < 15%
COc1cccc(CNC(=O)c2nc3scc(COCc4ccc(C(=O)O)cc4)c3c(=O)[nH]2)c1 | cell-free assay, competition with immobilised ligand | 1 µM | remaining binding | 73.7%
O=C(O)c1ccc2c(c1)nc(Nc1ccc(Cl)cc1)c1ncncc12 | enzyme activity, inhibitor, radiometric | 1 µM | remaining activity | 7%
COc1ccc2c(O[C@@H]3C[C@H]4C(=O)N[C@]5(C(=O)O)CC5/C=C\CCCCC[C@H](NC(=O)OC5CCCC5)C(=O)N4C3)cc(-c3csc(NC(=O)C(C)C)n3)nc2c1C (stereo partly drawn) | cell-free assay, competition with immobilised ligand | 1 µM | remaining binding | 83%
O=C(O)c1ccc2c(c1)nc(NCc1ccccc1)c1ccncc12 | enzyme activity, inhibitor, radiometric | 1 µM | remaining activity | 68%
CCCOc1ccc([C@H]2[C@H](C(=O)O)[C@@H](c3ccc4c(c3)OCO4)CN2CC(=O)Nc2c(CC)cccc2CC)cc1 | cell-free assay, competition with immobilised ligand | 1 µM | remaining binding | 74%
COc1cc2ncnc(Nc3ccc(Oc4ccccc4)cc3C)c2cc1OC | enzyme activity, inhibitor | 1 µM | inhibition | 3%
